# Data from ChEMBL document CHEMBL1145037, “Structural properties of dibenzosuberanylpiperazine derivatives for efficient reversal of chloroquine resistance in Plasmodium chabaudi” (2003).
# How the values were obtained:
# [1] = Antimalarial activity was determined in female mice (Mus musculus) after intraperitoneal administration of 50 mg; assay type: functional, Plasmodium chabaudi
# Procedure, shortened: (§1)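 4- to 5-week-old female ICR (CD-1) mice infected iv with 5×10^6 parasitized RBC of CQ-resistant 3CQ line of P. chabaudi AS, thawed from cryopreserved stock. Compound dissolved in DMSO, diluted with saline to 10% (w/v) DMSO, given ip 2 h post-infection and daily for 3 more days (four injections). Parasitemia (PRBC per 10 000 RBC, Giemsa thin films) read daily for 5 days; two mice per compound, three or five for some.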
# [2] = chloroquine-resistant reversal activity was determined in female mice (Mus musculus) after intraperitoneal administration of 50 mg; assay type: functional, Plasmodium chabaudi
# Procedure, shortened: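 Female ICR CD-1 mice, 4–5 weeks old, given 5×10^6 P. chabaudi AS 3CQ (CQ-resistant) line PRBC iv (thawed from cryopreserved blood). 2 h later, test compound (in DMSO diluted with saline to 10% DMSO) ip plus chloroquine 3 or 4 mg/kg ip, repeated daily for 4 total injections. Controls: DMSO, CQ alone, compound alone. Parasitemia per 10 000 RBC on Giemsa smears daily for 5 days.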
# Mus musculus [3] = assay: Chloroquine resistant reversal activity was determined in female mice after intraperitoneal administration of 50 mg and 4 mg of chloroquine; assay type: functional
# Procedure, shortened: (§2)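 Female ICR (CD-1) mice, 4-5 weeks old, infected iv with 5×10^6 PRBC of CQ-resistant 3CQ line of P. chabaudi AS (cryopreserved stock). 2 h later, test compound (in DMSO diluted with saline to 10% w/v DMSO) given ip, followed by ip CQ; repeated for 3 more days (four injections). Groups: DMSO, CQ alone, compound alone, combination. Parasitemia from Giemsa thin films, daily days 0-4.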
# Mus musculus [4] = assay: Antimalarial activity was determined in female mice after intraperitoneal administration of 15 mg of the compound; assay type: functional; procedure, shortened: as §1
# Mus musculus [5] = assay: Chloroquine resistant reversal activity was determined on day 0 in female mice after intraperitoneal administration of 10 mg and 4 mg of chloroquine; assay type: functional; procedure, shortened: as §2
# Mus musculus [6] = assay: Chloroquine resistant reversal activity was determined on day 0 in female mice after intraperitoneal administration of 15 mg and 4 mg of chloroquine; assay type: functional; procedure, shortened: as §2
# Mus musculus [7] = assay: Chloroquine resistant reversal activity was determined on day 0 in female mice after intraperitoneal administration of 5 mg and 4 mg of chloroquine; assay type: functional; procedure, shortened: as §2
# Mus musculus [8] = assay: Chloroquine resistant reversal activity was determined in female mice after intraperitoneal administration of 15 mg and 4 mg of chloroquine; assay type: functional; procedure, shortened: as §2
# Mus musculus [9] = assay: Chloroquine resistant reversal activity was determined on day 1 in female mice after intraperitoneal administration of 10 mg and 4 mg of chloroquine; assay type: functional; procedure, shortened: as §2
# Mus musculus [10] = assay: Chloroquine resistant reversal activity was determined on day 1 in female mice after intraperitoneal administration of 15 mg and 4 mg of chloroquine; assay type: functional; procedure, shortened: as §2
# Mus musculus [11] = assay: Chloroquine resistant reversal activity was determined on day 1 in female mice after intraperitoneal administration of 5 mg and 4 mg of chloroquine; assay type: functional; procedure, shortened: as §2
# Mus musculus [12] = assay: Chloroquine resistant reversal activity was determined on day 2 in female mice after intraperitoneal administration of 10 mg and 4 mg of chloroquine; assay type: functional; procedure, shortened: as §2
# Mus musculus [13] = assay: Chloroquine resistant reversal activity was determined on day 2 in female mice after intraperitoneal administration of 15 mg and 4 mg of chloroquine; assay type: functional; procedure, shortened: as §2
# Mus musculus [14] = assay: Chloroquine resistant reversal activity was determined on day 2 in female mice after intraperitoneal administration of 5 mg and 4 mg of chloroquine; assay type: functional; procedure, shortened: as §2
# Mus musculus [15] = assay: Chloroquine resistant reversal activity was determined on day 3 in female mice after intraperitoneal administration of 10 mg and 4 mg of chloroquine; assay type: functional; procedure, shortened: as §2
# Mus musculus [16] = assay: Chloroquine resistant reversal activity was determined on day 3 in female mice after intraperitoneal administration of 15 mg and 4 mg of chloroquine; assay type: functional; procedure, shortened: as §2
# Mus musculus [17] = assay: Chloroquine resistant reversal activity was determined on day 3 in female mice after intraperitoneal administration of 5 mg and 4 mg of chloroquine; assay type: functional; procedure, shortened: as §2
# Mus musculus [18] = assay: Chloroquine resistant reversal activity was determined on day 4 in female mice after intraperitoneal administration of 10 mg and 4 mg of chloroquine; assay type: functional; procedure, shortened: as §2
# Mus musculus [19] = assay: Chloroquine resistant reversal activity was determined on day 4 in female mice after intraperitoneal administration of 15 mg and 4 mg of chloroquine; assay type: functional; procedure, shortened: as §2
# Mus musculus [20] = assay: Chloroquine resistant reversal activity was determined on day 4 in female mice after intraperitoneal administration of 5 mg and 4 mg of chloroquine; assay type: functional; procedure, shortened: as §2
# Mus musculus [21] = assay: Chloroquine resistant reversal activity was determined on day 0 in female mice after intraperitoneal administration of 30 mg and 4 mg of chloroquine; assay type: functional; procedure, shortened: as §2
# Mus musculus [22] = assay: Chloroquine resistant reversal activity was determined on day 0 in female mice after intraperitoneal administration of 50 mg and 4 mg of chloroquine; assay type: functional; procedure, shortened: as §2
# Mus musculus [23] = assay: Chloroquine resistant reversal activity was determined on day 1 in female mice after intraperitoneal administration of 30 mg and 4 mg of chloroquine; assay type: functional; procedure, shortened: as §2
# Mus musculus [24] = assay: Chloroquine resistant reversal activity was determined on day 1 in female mice after intraperitoneal administration of 40 mg and 4 mg of chloroquine; assay type: functional; procedure, shortened: as §2
# Mus musculus [25] = assay: Chloroquine resistant reversal activity was determined on day 1 in female mice after intraperitoneal administration of 50 mg and 4 mg of chloroquine; assay type: functional; procedure, shortened: as §2
# Mus musculus [26] = assay: Chloroquine resistant reversal activity was determined on day 2 in female mice after intraperitoneal administration of 30 mg and 4 mg of chloroquine; assay type: functional; procedure, shortened: as §2
# Mus musculus [27] = assay: Chloroquine resistant reversal activity was determined on day 2 in female mice after intraperitoneal administration of 40 mg and 4 mg of chloroquine; assay type: functional; procedure, shortened: as §2
# Mus musculus [28] = assay: Chloroquine resistant reversal activity was determined on day 2 in female mice after intraperitoneal administration of 50 mg and 4 mg of chloroquine; assay type: functional; procedure, shortened: as §2
# Mus musculus [29] = assay: Chloroquine resistant reversal activity was determined on day 3 in female mice after intraperitoneal administration of 30 mg and 4 mg of chloroquine; assay type: functional; procedure, shortened: as §2
# Mus musculus [30] = assay: Chloroquine resistant reversal activity was determined on day 3 in female mice after intraperitoneal administration of 50 mg and 4 mg of chloroquine; assay type: functional; procedure, shortened: as §2
# Mus musculus [31] = assay: Chloroquine resistant reversal activity was determined on day 4 in female mice after intraperitoneal administration of 30 mg and 4 mg of chloroquine; assay type: functional; procedure, shortened: as §2
# Mus musculus [32] = assay: Chloroquine resistant reversal activity was determined on day 4 in female mice after intraperitoneal administration of 40 mg and 4 mg of chloroquine; assay type: functional; procedure, shortened: as §2
# Mus musculus [33] = assay: Chloroquine resistant reversal activity was determined on day 4 in female mice after intraperitoneal administration of 50 mg and 4 mg of chloroquine; assay type: functional; procedure, shortened: as §2
# Mus musculus [34] = assay: Chloroquine resistant reversal activity was determined on day 0 in female mice after intraperitoneal administration of 40 mg and 4 mg of chloroquine; assay type: functional; procedure, shortened: as §2
# Mus musculus [35] = assay: Chloroquine resistant reversal activity was determined on day 3 in female mice after intraperitoneal administration of 40 mg and 4 mg of chloroquine; assay type: functional; procedure, shortened: as §2
# Mus musculus [36] = assay: Chloroquine resistant reversal activity was determined in female mice after intraperitoneal administration of 50 mg and 3 mg of chloroquine; assay type: functional; procedure, shortened: as §2
smiles,measurement,setting,value
CCCCCCCCCCCCCCC(O)CN1CCN(C2c3ccccc3CCc3ccccc32)CC1 (stereo unspecified),Antimalarial activity,[1],122%
same,Reversal activity,[2],110%
C=CCCC(O)CN1CCN(C2c3ccccc3CCc3ccccc32)CC1 (stereo unspecified),Antimalarial activity,[1],101%
same,Reversal activity,[2],0%
CCC(O)CN1CCN(C2c3ccccc3CCc3ccccc32)CC1 (stereo unspecified),Antimalarial activity,[1],99%
same,Reversal activity,Mus musculus [3],0%
C=CC(C)N1CCN(C2c3ccccc3CCc3ccccc32)CC1 (stereo unspecified),Antimalarial activity,[1],22%
same,Reversal activity,Mus musculus [3],0%
Cl.c1ccc2c(c1)CCc1ccccc1C2N1CCNCC1,Antimalarial activity,[1],68%
same,Reversal activity,Mus musculus [3],2%
Cl.c1ccc2c(c1)CCc1ccccc1C2N1CCN(C2c3ccccc3CCc3ccccc32)CC1,Antimalarial activity,[1],108%
same,Reversal activity,[2],81%
CCCCCCC(O)CN1CCN(C2c3ccccc3CCc3ccccc32)CC1 (stereo unspecified),Antimalarial activity,[1],92%
same,Reversal activity,[2],102%
C=CC(CO)N1CCN(C2c3ccccc3CCc3ccccc32)CC1 (stereo unspecified),Antimalarial activity,Mus musculus [4],103%
same,Reversal activity,Mus musculus [5],0%
same,Reversal activity,Mus musculus [6],0%
same,Reversal activity,Mus musculus [7],0%
same,Reversal activity,Mus musculus [8],2.6%
same,Reversal activity,Mus musculus [9],59%
same,Reversal activity,Mus musculus [10],37%
same,Reversal activity,Mus musculus [11],69%
same,Reversal activity,Mus musculus [12],37%
same,Reversal activity,Mus musculus [13],13%
same,Reversal activity,Mus musculus [14],35%
same,Reversal activity,Mus musculus [15],23%
same,Reversal activity,Mus musculus [16],4%
same,Reversal activity,Mus musculus [17],33%
same,Reversal activity,Mus musculus [18],8.6%
same,Reversal activity,Mus musculus [19],2.6%
same,Reversal activity,Mus musculus [20],17%
CC(=O)OCC#CCN1CCN(C2c3ccccc3CCc3ccccc32)CC1,Antimalarial activity,[1],116%
same,Reversal activity,Mus musculus [3],0%
OC(COc1ccccc1)CN1CCN(C2c3ccccc3CCc3ccccc32)CC1 (stereo unspecified),Antimalarial activity,[1],136%
same,Reversal activity,[2],113%
CCCCCCCCCCCCCCCCC(O)CN1CCN(C2c3ccccc3CCc3ccccc32)CC1 (stereo unspecified),Antimalarial activity,[1],67%
same,Reversal activity,[2],68%
OCC#CCN1CCN(C2c3ccccc3CCc3ccccc32)CC1,Antimalarial activity,[1],121%
same,Reversal activity,Mus musculus [3],0%
C=CC(O)CN1CCN(C2c3ccccc3CCc3ccccc32)CC1 (stereo unspecified),Antimalarial activity,[1],82%
same,Reversal activity,Mus musculus [3],0%
same,Reversal activity,Mus musculus [5],0%
same,Reversal activity,Mus musculus [6],0%
same,Reversal activity,Mus musculus [21],0%
same,Reversal activity,Mus musculus [22],0%
same,Reversal activity,Mus musculus [7],0%
same,Reversal activity,Mus musculus [9],62%
same,Reversal activity,Mus musculus [10],49%
same,Reversal activity,Mus musculus [23],55%
same,Reversal activity,Mus musculus [24],33%
same,Reversal activity,Mus musculus [25],42%
same,Reversal activity,Mus musculus [11],76%
same,Reversal activity,Mus musculus [12],21%
same,Reversal activity,Mus musculus [13],16%
same,Reversal activity,Mus musculus [26],38%
same,Reversal activity,Mus musculus [27],10%
same,Reversal activity,Mus musculus [28],6.2%
same,Reversal activity,Mus musculus [14],32%
same,Reversal activity,Mus musculus [15],7.9%
same,Reversal activity,Mus musculus [16],9.5%
same,Reversal activity,Mus musculus [29],2.9%
same,Reversal activity,Mus musculus [30],0%
same,Reversal activity,Mus musculus [17],12%
same,Reversal activity,Mus musculus [18],6%
same,Reversal activity,Mus musculus [19],5.4%
same,Reversal activity,Mus musculus [31],0%
same,Reversal activity,Mus musculus [32],0%
same,Reversal activity,Mus musculus [33],0%
same,Reversal activity,Mus musculus [20],11%
same,Reversal activity,Mus musculus [34],0%
same,Reversal activity,Mus musculus [35],0%
CCCCCCCCC(O)CN1CCN(C2c3ccccc3CCc3ccccc32)CC1 (stereo unspecified),Antimalarial activity,[1],152%
same,Reversal activity,[2],84%
C=CCCCCCCC(O)CN1CCN(C2c3ccccc3CCc3ccccc32)CC1 (stereo unspecified),Antimalarial activity,[1],68%
same,Reversal activity,[2],6.8%
COc1ccc(OCC(O)CN2CCN(C3c4ccccc4CCc4ccccc43)CC2)cc1 (stereo unspecified),Antimalarial activity,[1],147%
same,Reversal activity,Mus musculus [36],90%
CCCCCCCCCCCCC(O)CN1CCN(C2c3ccccc3CCc3ccccc32)CC1 (stereo unspecified),Antimalarial activity,[1],138%
same,Reversal activity,[2],64%
C=CCCCCC(O)CN1CCN(C2c3ccccc3CCc3ccccc32)CC1 (stereo unspecified),Antimalarial activity,[1],108%
same,Reversal activity,[2],8.9%
